Where two headings read alike, the source gives them in different places.
Experiments:
[1] = type: in vitro ADME, human; conditions: Protocol 2B; for Jss (steady state flux through the SC) / kp (permeation coefficient) / Mass balance / tlag (lag time): human SC; for Mass balance: 22 h; for tlag (lag time): from non-linear regression of cumulative amount penetrated vs. time
Summary of the method: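 Isolated SC on 0.22 μm SuPor membrane, thickness by digital micrometer; flow-through cells at 32°C, stirred, receptor DPBS+ at 25 μl/min, equilibrated ≥30 min before dosing; 22 h occluded incubation; donor sampled pre/post; SC dissolved in 1M NaOH, radioactivity counted with washes for mass balance. Jss from earliest linear slope, membrane-corrected; kp = Jss/C; KSC/v·HSC and DSC/HSC² by non-linear Fick's-second-law fit of cumulative absorbed vs time.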

[2] = type: in vitro ADME; conditions: Protocol 1, pig skin, 30 min exposure, infinite dose, mean (%CV)
Summary of the method: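 Pig skin was shaved, trimmed to 2–3 mm and defatted, then mounted as 32 mm discs in Franz cells over 9 g l–1 NaCl and equilibrated 1 h at 32°C with stirring. Infinite dose (350 μl cm–2), 30 min exposure, excess removed, then 15 weighed tape strips over 18 mm, extracted with methanol. HSC came from TEWL; depth profiles were fitted to Fick's 2nd-law solution for KSC/v and DSC/HSC².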

[3] = type: in vitro ADME, human
[4] = human skin, Equation (10) non-linear regression, mean (%CV)
[5] = Protocol 1, human skin, 30 min exposure, infinite dose, mean (%CV)

In the case of `CCOc1ccc2ccc(=O)oc2c1` [7‐Ethoxycoumarin], the “Jss (steady state flux through the SC)” value [1] is reported as 225 ng/cm^2, the “kp (permeation coefficient)” value [1] is reported as 0.000342 ± 0.000678 cm/h and the Mass balance [1] is reported as 97.3 ± 1.4%. The “tlag (lag time)” value [1] was 0.001 ± 0.004 h, the “DSC/HSC ^2” value [1, 4] was 0.078 (26%) h^‐1 and the KSC/v [1, 4] was 0.019 (34%). The “DSC/HSC ^2” value [2] was 0.10 (44%) h^‐1, the KSC/v [2] was 89.5 (4.6%) and the KSC/v ([2]; listed as 7‐EC) was 89.5. The “DSC/HSC ^2” value [3, 5] was 0.030 (55%) h^‐1, the KSC/v [3, 5] was 39.5 (19%) and the KSC/v ([3]; Protocol 1, human skin, 30 min exposure, infinite dose, mean (%CV), listed as 7‐EC) was 39.5. The KSC/v ([3]; Protocol 1, single human donor in duplicate, 30 min exposure) was 34.5 ± 6.4 and the KSC/v ([3]; Protocol 1, single human donor in duplicate, 90 min exposure) was 46.0 ± 1.4.
In the case of `Cn1c(=O)c2c(ncn2C)n(C)c1=O` [Caffeine], the “Jss (steady state flux through the SC)” value [1] is reported as 1261429 ng/cm^2, the “kp (permeation coefficient)” value [1] is reported as 0.000556 ± 0.0004 cm/h and the Mass balance [1] is reported as 99.7 ± 1.3%. For the same compound, the “tlag (lag time)” value [1] was 1.82 ± 1.02 h, the KSC/v [1, 4] was 2.63 (70%) and the KSC/v [2] was 1.27 (31%). The KSC/v ([2]; listed as caffeine) was 1.27, the KSC/v [3, 5] was 2.68 (20%) and the KSC/v ([3]; Protocol 1, human skin, 30 min exposure, infinite dose, mean (%CV), listed as caffeine) was 2.68.
With `Oc1cccc(O)c1` [Resorcinol] the “Jss (steady state flux through the SC)” value [1] was 2699031 ng/cm^2, the “kp (permeation coefficient)” value [1] was 0.00084 ± 0.00048 cm/h and the Mass balance [1] was 99.2 ± 2.5%. The “tlag (lag time)” value [1] was 2.13 ± 0.16 h.

Source: article PMC5484360 (Journal of Applied Toxicology, 2017)
